This note sets out measurements from ChEMBL document CHEMBL3758131, “Towards new 5-HT7 antagonists among arylsulfonamide derivatives of (aryloxy)ethyl-alkyl amines: Multiobjective based design, synthesis, and antidepressant and anxiolytic properties” (Eur J Med Chem, 2016).

Series [1] has as its system Mus musculus. Nature of the series: Antidepressant activity in ip dosed albino Swiss mouse assessed as decrease in immobility time at MED by forced swim test. In kind it is functional.
Series [2] relates to Mus musculus. Briefly: Anxiolytic activity in ip dosed albino Swiss mouse assessed as increase in number of shocks accepted measured over 1 min, 15 secs by four plates test. In kind it is functional. The following applies: read-out: MED. The essentials:
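Male Albino Swiss mice, ip injection 60 min before test. Four-plate cage; after 15 s of habituation, each plate-to-plate crossing during a 1-min session is punished with a 0.8 mA, 0.5 s foot shock, followed by a 3-s shock-free interval. Number of shocks accepted is counted.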

For another series, the species on record is Homo sapiens. Briefly: Selectivity index ratio of Ki for human 5-HT1A receptor to Ki for human 5-HT7B.
Series [3] concerns Mus musculus. Briefly: Antidepressant activity in C57BL/6J mouse assessed as average force at […], ip measured over 6 mins by tail suspension test (reference value: 0.281 +/- 0.018 to 0.359 +/- 0.027 N). In kind it is functional.
Series [4] has as its target T1, 5-hydroxytryptamine receptor 7 (Homo sapiens, UniProt P34969). Nature of the series: Antagonist activity at human 5-HT7B receptor expressed in HEK293 cells assessed as inhibition of 5-CT-induced cAMP production after 30 mins by TR-FRET assay. In kind it is functional, cell-based. In a few lines: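 HEK293 cells stably expressing human 5-HT7b, grown in DMEM with 10% dialyzed FBS and G418, then resuspended in HBSS with 5 mM HEPES, 0.5 mM IBMX and 0.1% BSA. 450 cells per well were incubated 30 min at room temperature with compound and 6.2 nM 5-CT. After lysis, cAMP was read by LANCE TR-FRET after 1 h. Triplicate, 8 concentrations (10^-11–10^-4 M). Kb = IC50/(1+A/EC50).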

For series [5], the target named is T1, 5-hydroxytryptamine receptor 7. Briefly: Antagonist activity at human 5-HT7B receptor expressed in […] cells assessed as inhibition of 5-CT induced cAMP production at 10^-6 M after 30 mins by TR-FRET assay. In kind it is functional, cell-based.
The test system of series [6] is Mus musculus. Nature of the series: Antidepressant activity in C57BL/6J mouse assessed as number of events at […], ip measured over 6 mins by tail suspension test (reference value: 1325.1 +/- 77.8 to 1773.4 +/- 109.9). In kind it is functional.
Series [7] concerns the target T1, 5-hydroxytryptamine receptor 7. Nature of the series: Antagonist activity at human 5-HT7B receptor expressed in CHO cells assessed as inhibition of 5-CT induced cAMP production at 10^-7 M after 30 mins by TR-FRET assay. In kind it is functional, cell-based.
Series [8] deals with T2, 5-hydroxytryptamine receptor 1A (Homo sapiens, UniProt P08908).
T2 sequence (P08908 whole entry): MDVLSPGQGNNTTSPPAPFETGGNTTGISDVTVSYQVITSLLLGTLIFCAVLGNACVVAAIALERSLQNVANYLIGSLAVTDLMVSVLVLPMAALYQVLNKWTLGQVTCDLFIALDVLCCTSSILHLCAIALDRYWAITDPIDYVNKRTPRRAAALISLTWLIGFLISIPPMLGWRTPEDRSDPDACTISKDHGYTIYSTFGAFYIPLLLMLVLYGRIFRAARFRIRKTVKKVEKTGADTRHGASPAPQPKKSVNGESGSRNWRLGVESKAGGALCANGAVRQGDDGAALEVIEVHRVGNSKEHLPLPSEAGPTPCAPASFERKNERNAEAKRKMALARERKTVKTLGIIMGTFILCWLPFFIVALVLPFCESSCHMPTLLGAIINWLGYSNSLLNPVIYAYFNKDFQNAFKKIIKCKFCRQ
Nature of the series: Displacement of [3H]-8-OH-DPAT from human 5-HT1A receptor expressed in HEK293 cells after 1 hr. In kind it is cell-based. The essentials:
(§1)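 Competition binding on membranes from HEK293 cells stably expressing human 5-HT7b or 5-HT1A. Incubation 1 h, at 37 °C for 5-HT7b and at room temperature for 5-HT1A. Non-specific binding defined with 10 µM 5-HT.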

In series [9] the test system is Mus musculus. Briefly: Toxicity in ip dosed C57BL/6J mouse assessed as effect on spontaneous locomotory activity at MED measured over 6 mins. In kind it is organism-based. The conditions noted are these: in vivo, 0.1 h. The essentials: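 Mice habituated 30 min in individual cages, then ambulation counted over a period matching each behavioural test: 6 min for the tail suspension test and 1 min 15 s for the four-plate test. Compounds given ip at the active doses.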

For the next series, the target named is D(2) dopamine receptor (Homo sapiens, UniProt P14416). Nature of the series: Displacement of [3H]-Raclopride from human D2L receptor expressed in HEK293 cells after 1 hr. In kind it is cell-based. The essentials:
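Membranes from stably transfected HEK293 cells were homogenized in assay buffer and spun twice at 35,000 g with a 15-min 37 °C step between. Binding ran 1 h at 37 °C and was stopped by rapid filtration, then filter radioactivity was counted. 5-HT6 buffer: 50 mM Tris-HCl, 0.5 mM EDTA, 4 mM MgCl2, with methiothepine for nonspecific binding. D2L buffer: Tris-HCl, EDTA, MgCl2, 120 mM NaCl, KCl, CaCl2, ascorbate, with (+)butaclamol for nonspecific binding. Triplicate, 7–8 concentrations (10^-11–10^-4 M).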

Series [10] relates to Mus musculus. Briefly: Toxicity in ip dosed C57BL/6J mouse assessed as effect on spontaneous locomotory activity at MED measured over 1 min 15 secs. In kind it is organism-based. The conditions noted are these: in vivo.
In another series the test system is Rattus norvegicus. Briefly: Antidepressant activity in ip dosed Wistar rat assessed as reduction in immobility time of rat by forced swim test. In kind it is functional. The following applies: read-out: MED. In a few lines: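 Male Wistar rats (220-250 g), ip injection 30 min before test. Day 1: 15-min pre-swim in a cylinder with 15 cm of water at 25 °C, then drying under a lamp. Next day: total immobility recorded over the whole 5-min test, with fresh water for each rat.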

Series [11] has as its system Mus musculus. Nature of the series: Antidepressant activity in ip dosed C57BL/6J mouse assessed as reduction in immobility time of mouse by tail suspension test. In kind it is functional. The following applies: read-out: MED.
For series [12], the system named is Mus musculus. Nature of the series: Antidepressant activity in C57BL/6J mouse assessed as number of events at 5 mg/kg, ip measured over 6 mins by tail suspension test (reference value: 1325.1 +/- 77.8 to 1773.4 +/- 109.9). In kind it is functional.
The subject of series [13] is Mus musculus. Nature of the series: Antidepressant activity in C57BL/6J mouse assessed as average force at 5 mg/kg, ip measured over 6 mins by tail suspension test (reference value: 0.281 +/- 0.018 to 0.359 +/- 0.027 N). In kind it is functional.
For series [14], the system named is Mus musculus. Nature of the series: Antidepressant activity in C57BL/6J mouse assessed as immobility time at […], ip measured over 6 mins by tail suspension test (reference value: 160.7 +/- 12 to 170.6 +/- 9 sec). In kind it is functional.
Series [15] relates to Mus musculus. Briefly: Toxicity in ip dosed albino Swiss mouse assessed as effect on spontaneous locomotory activity at MED measured over 2 to 6 mins. The conditions noted are these: in vivo. In kind it is organism-based. The essentials:
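Male Albino Swiss mice (22–28 g) received drug i.p. 60 min before testing, in 1% aqueous Tween 80 or distilled water. Each mouse was habituated alone in a plastic cage for 30 min, then ambulation was counted from 2 to 6 min. Groups of 6–10 animals, each used once.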

Series [16] deals with Mus musculus. Nature of the series: Antidepressant activity in C57BL/6J mouse assessed as average force at 0.625 mg/kg, ip measured over 6 mins by tail suspension test (reference value: 0.281 +/- 0.018 to 0.359 +/- 0.027 N). In kind it is functional.
For series [17], the target named is T1, 5-hydroxytryptamine receptor 7. Briefly: Displacement of [3H]-5-CT from human 5-HT7B receptor expressed in HEK293 cells after 1 hr. In kind it is cell-based. In a few lines: as §1

T1 sequence (P34969 whole entry): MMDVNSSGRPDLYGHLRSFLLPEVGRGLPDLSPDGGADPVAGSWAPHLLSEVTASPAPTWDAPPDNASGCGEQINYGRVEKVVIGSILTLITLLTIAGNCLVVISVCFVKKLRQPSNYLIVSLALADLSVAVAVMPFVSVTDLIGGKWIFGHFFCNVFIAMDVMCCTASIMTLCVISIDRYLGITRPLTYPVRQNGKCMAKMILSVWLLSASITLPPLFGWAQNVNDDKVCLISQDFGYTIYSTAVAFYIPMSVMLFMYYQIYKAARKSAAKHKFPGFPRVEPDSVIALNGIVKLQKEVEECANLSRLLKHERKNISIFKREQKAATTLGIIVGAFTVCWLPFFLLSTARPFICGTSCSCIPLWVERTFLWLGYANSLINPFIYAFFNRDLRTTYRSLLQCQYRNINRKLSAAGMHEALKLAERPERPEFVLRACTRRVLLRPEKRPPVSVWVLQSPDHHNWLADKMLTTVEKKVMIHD
Sequence of D(2) dopamine receptor (P14416 whole entry): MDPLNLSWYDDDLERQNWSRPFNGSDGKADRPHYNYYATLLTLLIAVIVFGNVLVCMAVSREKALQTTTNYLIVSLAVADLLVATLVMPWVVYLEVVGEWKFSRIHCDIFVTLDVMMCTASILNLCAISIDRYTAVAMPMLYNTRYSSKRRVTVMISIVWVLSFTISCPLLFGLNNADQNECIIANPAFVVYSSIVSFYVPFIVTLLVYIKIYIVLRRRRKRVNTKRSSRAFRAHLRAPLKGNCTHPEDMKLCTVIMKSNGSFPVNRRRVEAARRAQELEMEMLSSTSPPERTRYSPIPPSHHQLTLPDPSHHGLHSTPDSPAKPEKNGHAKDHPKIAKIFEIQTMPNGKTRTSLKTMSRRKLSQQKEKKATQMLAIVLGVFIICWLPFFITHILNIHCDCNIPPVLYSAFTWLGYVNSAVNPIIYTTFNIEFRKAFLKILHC

In the case of `O=S(=O)(NC1CCN(CCOc2ccccc2C2CCCC2)CC1)c1cccc(F)c1`, the “inhibition (INH)” value with Mus musculus [1] was determined as 18%. In addition, the results for the minimal effective dose in the series with Mus musculus [2], with Rattus norvegicus and in the series with Mus musculus [11] were 1.25 mg/kg, 1.25 mg/kg and 2.5 mg/kg, respectively. The Ratio Ki in the series filed under Homo sapiens was 31. In addition, the Activity in the series with Mus musculus [3] was 0.641 N; in the series with Mus musculus [6] it was 1400.7; with Mus musculus [9] it was “Non-toxic”; with Mus musculus [10] it was “Non-toxic”; with Mus musculus [12], 1682; with Mus musculus [13] it was 0.426 N. Further, the Activity entry with Mus musculus [15] is listed as “Non-toxic”; in the series with Mus musculus [16], 0.18 N. Further, the Kb in series [4] was determined as 85 nM. In addition, the inhibition in series [5] came to 90%; in series [7], 61%. For the same compound, the Ki turned out to be 545 nM in [8], 322 nM at D(2) dopamine receptor and 19 nM in [17]. For the same compound, the Time in the series on Mus musculus [14] is 103.5 s.
